The values that follow come from ChEMBL document CHEMBL1128269, “Synthesis and biological evaluation of NK1 antagonists derived from L-tryptophan” (J Med Chem, 1995).

For one assay, the system named is Cavia porcellus. The assay is described as follows: Inhibition of substance P-induced dermal plasma extravasation in the guinea pig 1 hr after oral dose. As to conditions: PIG1, Plasma, read-out: ID50 (the source's name). It counts as functional. In short, it runs like this:
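Guinea pigs were dosed orally 1 h before 0.5 pmol substance P was injected into the dorsal skin. Evans blue was given iv before the challenge. Plasma leakage was quantified from dye levels in the skin around the injection sites, and ID50 was expressed in mg/kg.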

In assay [1] the target is Substance-P receptor (Homo sapiens, UniProt P25103, Q165A). The assay is described as follows: Binding affinity against Gln165Ala mutant type human Tachykinin receptor 1 expressed in CHO cells was measured by its ability to displace [125I]- Tyr-8 substance P. Format: cell-based.
Assay [2] deals with T1, Substance-P receptor (Homo sapiens, UniProt P25103). The assay is described as follows: Binding affinity against wild type human Tachykinin receptor 1 expressed in CHO cells was measured by its ability to displace [125I]- Tyr-8 substance P. It counts as cell-based.
Assay [3] deals with Mustela putorius furo. The assay is described as follows: Maximum change in the mean arterial blood pressure in the anesthetized ferret of substance P at 1 mg/Kg intravenous bolus. It counts as functional. The essentials: (§1)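 Ferrets were anesthetized with sodium pentobarbitone (40 mg/kg ip), maintained with sodium barbitalone (300 mg/kg ip), tracheally cannulated and ventilated with room air. Blood pressure was recorded via the femoral artery. Rising cumulative iv bolus doses (vehicle: distilled water, 1 mL/kg, or PEG, 0.5 mL/kg) went in via the femoral vein, with vehicle controls. Maximum change in mean arterial pressure is mean ± SD, n≥3.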

Assay [4] has as its target T1, Substance-P receptor. The assay is described as follows: Binding affinity against human Tachykinin receptor 1 expressed in CHO cells was measured by its ability to displace [125I]- Tyr-8 substance P. It counts as cell-based.
Assay [5] deals with Mustela putorius furo. The assay is described as follows: Maximum change in the mean arterial blood pressure in the anesthetized ferret of substance P at 0.3 mg/Kg intravenous bolus. Format: functional. The essentials: (§2)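 Pentobarbitone-induced (40 mg/kg ip), barbitalone-maintained (300 mg/kg ip) ferret anesthesia; trachea cannulated, ventilated with room air; blood pressure recorded via femoral artery, compounds given via femoral vein as rising cumulative iv boluses in distilled water (1 mL/kg) or poly(ethylene glycol) (0.5 mL/kg), matched vehicle controls. Maximum change in mean arterial pressure, mean ± SD, at least three determinations.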

Assay [6] relates to Mustela putorius furo. The assay is described as follows: Maximum change in the mean arterial blood pressure in the anesthetized ferret of substance P at 0.1 mg/Kg intravenous bolus. It counts as functional. In short, it runs like this: as §2
For assay [7], the system named is Mustela putorius furo. The assay is described as follows: Effect on heart rate of substance P antagonist was determined as change heart rate in the anesthetized ferret at 0.1 mg/Kg intravenous bolus. It counts as functional. In short, it runs like this: (§3)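 Ferrets anesthetized with sodium pentobarbitone (40 mg/kg ip), maintained with sodium barbitalone (300 mg/kg ip); tracheal cannula with artificial ventilation on room air; femoral artery cannulated for recording, femoral vein for dosing. Rising cumulative iv bolus doses, in distilled water (1 mL/kg) or poly(ethylene glycol) (0.5 mL/kg), with matched vehicle controls. Change in heart rate, mean ± SD of at least three determinations.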

For assay [8], the system named is Mustela putorius furo. The assay is described as follows: Effect on heart rate of substance P antagonist was determined as change heart rate in the anesthetized ferret at 3 mg/Kg intravenous bolus. It counts as functional. The essentials:
as §3

The test system of assay [9] is Mustela putorius furo. The assay is described as follows: Maximum change in the mean arterial blood pressure in the anesthetized ferret of substance P at 3 mg/Kg intravenous bolus. Format: functional. The essentials: as §1
Assay [10] relates to Mustela putorius furo. The assay is described as follows: Effect on heart rate of substance P antagonist was determined as change heart rate in the anesthetized ferret at 0.3 mg/Kg intravenous bolus. Format: functional. In short, it runs like this:
as §3

For assay [11], the system named is Mustela putorius furo. The assay is described as follows: Effect on heart rate of substance P antagonist was determined as change heart rate in the anesthetized ferret at 1 mg/Kg intravenous bolus. It counts as functional. The essentials:
as §3

For assay [12], the system named is Mustela putorius furo. The assay is described as follows: Maximum change in the mean arterial blood pressure in the anesthetized ferret of substane P at 1 mg/Kg intravenous bolus. Format: functional. The essentials:
as §2

Assay [13] concerns Mustela putorius furo. The assay is described as follows: Maximum change in the mean arterial blood pressure in the anesthetized ferret of substane P at 3 mg/Kg intravenous bolus. It counts as functional. In short, it runs like this: as §2
For assay [14], the system named is Mustela putorius furo. The assay is described as follows: Maximum change in the mean arterial blood pressure in the anesthetized ferret of substane P at 0.3 mg/Kg intravenous bolus. Format: functional. In short, it runs like this:
as §2

For assay [15], the system named is Mustela putorius furo. The assay is described as follows: Maximum change in the mean arterial blood pressure in the anesthetized ferret of substane P at 0.1 mg/Kg intravenous bolus. Format: functional. The essentials: as §2

Substance-P receptor (Homo sapiens, UniProt P25103, Q165A), sequence (P25103 whole entry Q165A): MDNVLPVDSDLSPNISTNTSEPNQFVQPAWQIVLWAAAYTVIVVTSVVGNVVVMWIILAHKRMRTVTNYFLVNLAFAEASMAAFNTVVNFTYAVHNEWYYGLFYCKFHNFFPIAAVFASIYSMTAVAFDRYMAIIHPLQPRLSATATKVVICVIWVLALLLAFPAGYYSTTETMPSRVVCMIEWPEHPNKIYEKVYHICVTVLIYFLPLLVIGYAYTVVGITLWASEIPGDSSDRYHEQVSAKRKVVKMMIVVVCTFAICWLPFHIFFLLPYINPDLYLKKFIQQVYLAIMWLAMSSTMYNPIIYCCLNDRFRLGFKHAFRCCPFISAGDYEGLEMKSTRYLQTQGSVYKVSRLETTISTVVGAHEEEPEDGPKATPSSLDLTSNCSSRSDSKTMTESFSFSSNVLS
T1 sequence (P25103 whole entry): as the sequence (P25103 whole entry Q165A) above, with A165Q counted along it

In general, IC50 refers to the point on the concentration scale where inhibition reaches its midpoint. Low values mean greater potency in that assay, high ones weaker potency in that assay. In the case of `O=C(Cc1ccncc1)N[C@@H](Cc1c[nH]c2ccccc12)C(=O)CCc1cc(C(F)(F)F)cc(C(F)(F)F)c1`, in the assay on Cavia porcellus, the ED50 was 1.9 mg/kg. Moreover, the IC50 on Substance-P receptor [1] is 10 nM; at Substance-P receptor [2], 0.4 nM; at Substance-P receptor [4] it was 0.5 nM. For the same compound, in the assay on Mustela putorius furo [3], the MABP is -20.

In the case of `O=C(CN1CCOCC1)N[C@@H](Cc1c[nH]c2ccccc12)C(=O)CCc1cc(C(F)(F)F)cc(C(F)(F)F)c1`, the IC50 on Substance-P receptor [1] worked out at 4 nM; on Substance-P receptor [2] it was 2 nM; at Substance-P receptor [4], 3.5 nM.

`COc1ccccc1CN[C@H]1CCCN[C@H]1c1ccccc1` [CP-99994]: the MABP is 13 in the assay on Mustela putorius furo [5], 10 with Mustela putorius furo [6] and 12 with Mustela putorius furo [3]. Also, the ED50 in the assay with Cavia porcellus was determined as 1.6 mg/kg.

In the case of `CN(C)CCC(=O)N[C@@H](Cc1c[nH]c2ccccc12)C(=O)CCc1cc(C(F)(F)F)cc(C(F)(F)F)c1`, the ED50 in the assay on Cavia porcellus is 10 mg/kg.

`O=C(CCCN1CCOCC1)N[C@@H](Cc1c[nH]c2ccccc12)C(=O)CCc1cc(C(F)(F)F)cc(C(F)(F)F)c1`: the IC50 at Substance-P receptor [1] was found to be 1.4 nM; on Substance-P receptor [2], 0.24 nM; at Substance-P receptor [4], 0.17 nM.

`O=C(CCc1ccncc1)N[C@@H](Cc1c[nH]c2ccccc12)C(=O)CCc1cc(C(F)(F)F)cc(C(F)(F)F)c1` gave an IC50 at Substance-P receptor [4] of 0.47 nM.

For `FC(F)(F)c1cccc(CO[C@H]2C3CCN(CC3)[C@H]2C(c2ccccc2)c2ccccc2)c1`, the values for the IC50 on Substance-P receptor [1], on Substance-P receptor [2] and on Substance-P receptor [4] were 2100 nM, 53 nM and 53 nM, respectively.

On to `O=C(CCN1CCCCC1)N[C@@H](Cc1c[nH]c2ccccc12)C(=O)CCc1cc(C(F)(F)F)cc(C(F)(F)F)c1`, for which the IC50 at Substance-P receptor [4] came out at 0.6 nM.

As for `CC(=O)N[C@H](COCc1cc(C)cc(C)c1)Cc1c[nH]c2ccccc12`, the IC50 at Substance-P receptor [4] is 767 nM.

As for `O=C(CCc1cc(C(F)(F)F)cc(C(F)(F)F)c1)[C@H](Cc1c[nH]c2ccccc12)NC(=O)C12CCN(CC1)CC2`, the MABP in the assay with Mustela putorius furo [5] was 4; in the assay with Mustela putorius furo [6] it was 2; with Mustela putorius furo [9] it was 34; in the assay on Mustela putorius furo [3], 18. The “Change in heart rate” value with Mustela putorius furo [7] came to 3; in the assay on Mustela putorius furo [8], 1; with Mustela putorius furo [10], 2; in the assay on Mustela putorius furo [11], 1. Besides, the ED50 in the assay on Cavia porcellus was 1.8 mg/kg. In addition, the values for the IC50 at Substance-P receptor [1], on Substance-P receptor [2] and at Substance-P receptor [4] were 8 nM, 1 nM and 0.9 nM, respectively.

With `CN(C)CCCCC(=O)N[C@@H](Cc1c[nH]c2ccccc12)C(=O)CCc1cc(C(F)(F)F)cc(C(F)(F)F)c1`, on Substance-P receptor [4], the IC50 worked out at 0.6 nM.

Take `O=C(Cc1cnc[nH]1)N[C@@H](Cc1c[nH]c2ccccc12)C(=O)CCc1cc(C(F)(F)F)cc(C(F)(F)F)c1`: the IC50 at Substance-P receptor [4] amounted to 3.8 nM.

At Substance-P receptor [4], `O=C(CCCN1CCCC1)N[C@@H](Cc1c[nH]c2ccccc12)C(=O)CCc1cc(C(F)(F)F)cc(C(F)(F)F)c1` showed an IC50 of 0.3 nM.

Regarding `CN(C)CCCC(=O)N[C@@H](Cc1c[nH]c2ccccc12)C(=O)CCc1cc(C(F)(F)F)cc(C(F)(F)F)c1`, the ED50 in the assay with Cavia porcellus is 4 mg/kg. Further, the concentration for half-maximal inhibition (IC50) on Substance-P receptor [4] came to 0.7 nM.

Regarding `COc1ccccc1CN[C@H]1C2CCN(CC2)[C@H]1C(c1ccccc1)c1ccccc1` [CP-96345], the MABP with Mustela putorius furo [12] was found to be 46; in the assay on Mustela putorius furo [13] it was 63; in the assay on Mustela putorius furo [14] it was 21; with Mustela putorius furo [15], 11. Besides, the “Change in heart rate” value was determined as 7 in the assay with Mustela putorius furo [7], 65 in the assay with Mustela putorius furo [8], 13 in the assay on Mustela putorius furo [10] and 21 in the assay on Mustela putorius furo [11].

Consider `O=C(CCC1CCNCC1)N[C@@H](Cc1c[nH]c2ccccc12)C(=O)CCc1cc(C(F)(F)F)cc(C(F)(F)F)c1`, for which the IC50 on Substance-P receptor [4] is 0.37 nM.

Turning to `Cc1cc(C)cc(CN(C)C(=O)[C@H](Cc2c[nH]c3ccccc23)NC(=O)c2ccccc2)c1`, at Substance-P receptor [4], the IC50 was determined as 1030 nM.
